This excerpt belongs to a sample that is enriched for hits.
Lmaj promast = Leishmania major promastigote growth inhibition | 200,000 compounds, 9% hits | Leishmania major promastigotes, resazurin fluorescence viability | inhibition, % at 10 µM | AID 1063; in the data active = inhibition above about 50%;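 also: promastigotes grown with compound for 44 hours at 28 °C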
HSF1 inhib = HSF1 inhibition | NIH3T3-HGL HSE-luciferase, MG132-induced, luminescence 8 h; active compounds read low | activity change, negative = inhibition, % at 7.5 µM (by protocol) | 300,000 compounds, 0.77% hits;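 active = more than half of replicate wells show activity change below -50%, luminescence cut by over half; inconclusive = some wells, but at most half, below -50%; inactive = no replicate well below -50%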;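 also: luciferase reports HSF-1 transcriptional activity via heat shock element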
HSF-1 act = increases HSF-1 driven luciferase reporter signal; activation, % at 9 µM; NIH3T3-HGL HSF-1 luciferase reporter, MG132, 8 h; 100% = twice DMSO control signal; AID 504408; 300,000 compounds, 1.7% hits;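 active = mean replicate activation of at least 50% with a set share of replicates each reaching 50%; inconclusive = only one of those two conditions met; inactive = mean below 50% and too few replicates reaching it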
Hsp70 act = Hsp70 transcriptional activation, primary screen. 200,000 compounds, 0.04% hits. activation, % at 10 µM. HeLa Hsp70 promoter luciferase reporter, luminescence; scaled: vehicle 0, proteasome-inhibitor control 100%;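 active = activation above the mean across all tested compounds plus 3 SD, cutoff set per campaign, cut at about 5.5% in these data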
T cruzi repl = T. cruzi replication inhibition. inhibition, % (concentration not given with the values). AID 1885. 300,000 compounds, 1.4% hits. T. cruzi beta-gal in NIH3T3, luminescence, 90 h;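 active = mean inhibition across valid replicates above about 55%, limit read from the data; inconclusive = mean below that limit but half or more replicates reach it; inactive = mean below it, under half of replicates reach it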;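 also: signal also drops with host cell toxicity which is not excluded here; higher percent means less beta-gal luminescence so fewer parasites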
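System: NIH/3T3 fibroblasts plus reporter T. cruzi. Medium: DMEM plus 2% FBS. Probe or stimulus: 5000 reporter trypomastigotes per well. Compound: single 50 nL compound addition per well in DMSO. Incubation: co-culture of at least 90 h after 3 h attachment. Detection: GalScreen β-gal luminescence, detergent lysis, 60 min. Evaluation: parasite load inhibition, %.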
Large screens that a line does not name were inactive.

N#Cc1ccc(Oc2ncccn2)cc1	none (no result: Lmaj promast, Hsp70 act)
COc1cccc(C2C(C(N)=O)=C(C)Nc3nc(-c4cccc(Cl)c4)nn32)c1 (stereo not given)	HSF-1 act 99
COc1ccccc1NC(=S)N1CCN(Cc2ccccc2)CC1	Lmaj promast 82.6
Cc1cc(=O)n2[nH]c(N)c(N=Nc3ccccc3)c2n1	none
C#CCSc1nnc(-c2ccc(OC)cc2)o1	HSF-1 act 66
COc1ccccc1/C=C/C=N/n1c(-c2cc(C)[nH]n2)n[nH]c1=S	HSF-1 act inconclusive
Cc1csc(NC(=O)CSc2ncnc3ccccc23)n1	none (no result: Lmaj promast, Hsp70 act)
CC1Cc2ccccc2N1S(=O)(=O)c1cccs1 (stereo not given)	Lmaj promast 90.0
Cc1ccccc1OC(C)C(=O)Nc1ccc2c(c1)OCCO2 (stereo not given)	none (no result: Lmaj promast, Hsp70 act)
COc1ccc(-c2cc(C(=O)OCC(=O)c3c(N)n(C)c(=O)n(C)c3=O)c3ccccc3n2)cc1	none
O=C(/C=C/c1ccc(Br)o1)NCCCN1CCOCC1	HSF1 inhib -66
COc1ccc(C2C(C#N)=C(/N=C/N3CCN(C)CC3)OC3=C2C(=O)CC(C)(C)C3)cc1OC (stereo not given)	Lmaj promast 64
Cc1ccc(N=C2C(=O)Nc3ccccc32)cc1C	HSF-1 act 51.3 (no result: Lmaj promast, Hsp70 act)
CCOC(=O)C1(CCOC)CCN(C(C)CCc2ccc(OC)cc2)CC1 (stereo not given)	Lmaj promast 91
Cc1ccc(-c2nc3ncccc3o2)cc1NC(=O)Cc1ccc(Cl)cc1	none
Cc1ccc(-c2cnn3c(N4CCOCC4)cc(C)nc23)cc1	HSF1 inhib -68 (no result: Lmaj promast, Hsp70 act)
CCOc1ccc(C(=O)N/N=C/c2cc(Cl)ccc2[N+](=O)[O-])cc1	none
O=[N+]([O-])c1ccc(N2CCCCCC2)c([N+](=O)[O-])c1	HSF-1 act 77
Cc1ccc(Nc2c(-c3ccccc3)nc3cnccn23)cc1	none
CCCn1c(=N)n(CC(=O)c2ccc([N+](=O)[O-])cc2)c2ccccc21	Lmaj promast 64.0
C=CCn1c(O)c(N=NC(=O)OCC)c2ccccc21	none
Cc1nn(-c2ccccc2)c(N2CCCC2)c1/C=N/n1cnc2scc(-c3ccccc3)c2c1=O	Lmaj promast 56
OC(CNCCc1ccc(C(F)(F)F)cc1)COc1ccc2ccccc2c1 (stereo not given)	Lmaj promast 99
COCc1c(C(C)C)nc(C(C)C)c(/C=C/[C@@H](O)C[C@@H](O)CC(=O)O)c1-c1ccc(F)cc1	T cruzi repl 65 (no result: Lmaj promast, Hsp70 act)
COC(=O)c1ccccc1NC(=S)N1CCC(N2CCCCC2)CC1	Lmaj promast 73.3 (no result: HSF1 inhib, HSF-1 act)
O=C(Cn1cc(C(F)(F)F)ccc1=O)Nc1cccc(S(=O)(=O)N2CCOCC2)c1	none
CCOC(=O)c1c(-c2ccccc2)c2cc(OC)ccc2n1CCCN(C)C	T cruzi repl 59 (no result: Lmaj promast, Hsp70 act)
O=S(=O)(Nc1ccccc1O)c1ccc(-c2ccccc2)cc1	HSF-1 act 65
CCOc1cc(/C=C\c2[nH]c(=O)[nH]c(=O)c2[N+](=O)[O-])ccc1OC(C)CC (stereo not given)	HSF-1 act 63.9
NC(N)=N/N=C/c1ccc(Cl)c(Cl)c1	none (no result: Lmaj promast, Hsp70 act)
CCNC(=O)O/N=C1\CCCCC1c1ccc([N+](=O)[O-])cc1[N+](=O)[O-] (stereo not given)	none (no result: Lmaj promast, Hsp70 act)
C(=C\c1ccccc1)/CSc1ccccn1	HSF-1 act 130
Cc1ccc(C(=O)NC(=S)N(C)C2CCCCC2)cc1Br	T cruzi repl 60 (no result: Lmaj promast, Hsp70 act)
COc1cc(C(=O)Nc2ccccc2NC(=O)c2cc(OC)c(OC)c(OC)c2)cc(OC)c1OC	HSF1 inhib -69 (no result: Lmaj promast, Hsp70 act)
O=S(=O)(c1ccc(Cl)cc1)N1CCN(C(=S)Nc2ccc(F)c(Cl)c2)CC1	none
CC(C)/C=N/NC(=O)c1ccc(Cl)cc1	none
COC(=O)c1c(NC(=O)Cc2cccs2)sc2c1CCC(C)C2 (stereo not given)	none
C=C(C)C1CC=C(C)/C(=N/NC(=O)c2ccc(NC(=O)c3cccc(C)c3)cc2)C1 (stereo not given)	Lmaj promast 100.0
Cc1ccc(-n2ncc3c(NNC(=O)c4ccco4)ncnc32)cc1C	none (no result: Lmaj promast, Hsp70 act)
O=c1[nH]c2ccccc2nc1-c1ccc(Cl)cc1	HSF-1 act 59 (no result: Lmaj promast, Hsp70 act)
CN1CCN(c2ccccc2NC(=O)c2ccc(N3CCCCC3)c([N+](=O)[O-])c2)CC1	none
CN(CC(=O)N1CCCc2c1c(=O)oc1ccc(O)cc21)Cc1ccccc1	none
Cc1cccc(NC(=O)CSc2nnc(CNC(=O)c3ccc(S(=O)(=O)N(C)C)cc3)n2-c2ccccc2)c1	Lmaj promast 54.7
N#C/C(=C/c1cn[nH]c1-c1ccc(Br)cc1)C(=O)O	none
Cc1nc2ccccc2c(=O)n1NC(=O)CCC(=O)O	none (no result: HSF1 inhib, HSF-1 act)
COc1cccc(OCc2cc(C(=O)NC(C)c3cnn(C)c3C)no2)c1 (stereo not given)	none (no result: Lmaj promast, Hsp70 act)
N[C@H]1C(O)O[C@H](CO)[C@@H](O)[C@@H]1O (stereo not given in full)	none (no result: Lmaj promast, Hsp70 act)
COc1cc(-c2[nH]ncc2CN2CCN(Cc3cccs3)CC2)cc(OC)c1OC	none
CN(C)S(=O)(=O)c1cccc(NC(=O)c2cc3ccccc3o2)c1	none
CCOc1cc(CNCc2ccncc2)cc(Br)c1OCc1ccccc1F	Lmaj promast 91.6
CCCCN(C)CCCNC(=O)c1ccc(N2CCCC2=O)cc1	Lmaj promast 51
CCCOc1ccc(Cn2cnc3ccccc32)cc1	Lmaj promast 88 (no result: HSF1 inhib, HSF-1 act, T cruzi repl)
COc1cc(C(=O)Oc2ccccc2/C=N/NC(=O)c2ccc(Cl)cc2)cc(OC)c1OC	Lmaj promast 93, T cruzi repl 67
O=C(NC1CCCC1)C(c1ccccn1)N(Cc1ccc(F)cc1)C(=O)c1csnn1 (stereo not given)	none (no result: Lmaj promast, Hsp70 act)
Cc1ccc(C(C(=O)NC2CCCC2)N(C(=O)c2csnn2)c2ccccc2)o1 (stereo not given)	none (no result: Lmaj promast, Hsp70 act)
COc1ccc(CCN2C(=O)CC(NNC(=O)c3ccc(F)cc3)C2=O)cc1OC (stereo not given)	none
Cn1c(SCC(=O)N2c3ccccc3CCc3ccccc32)nnc1-c1cc2ccccc2cc1O	Lmaj promast 98.0
O=C(COc1ccccc1Br)Nc1ccc2c(c1)OCCCO2	HSF-1 act 57 (no result: Lmaj promast, Hsp70 act)
CCOC(=O)c1cccc(NC(=O)CSc2nc(N)cc(N)n2)c1	HSF-1 act 55

High-throughput results deposited in PubChem by several laboratories.
